System: HUVEC
Assay: Inhibitory activity against human umbilical vein endothelial cells (HUVEC) was assayed using MTT colorimetric proliferation assay
Type: functional, cell-based
Outline: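 HUVEC grown in EGM-2 medium with growth factor, seeded at 10,000 cells/well and left 4 h to adhere. Test compounds diluted in the medium were added. Incubation in a 5% CO₂ humidified atmosphere, then viability read by MTT colorimetric proliferation assay. Growth inhibition reported as IC50.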

Structure (SMILES)	IC50 [µM]
C[C@@H]1[C@@H]2CC[C@@H](C)[C@@H]3CCC4(C)O[C@@H](O[C@@H]1S(=O)(=O)c1ccccc1)[C@]23O4 (single isomer, unassigned)	> 50
C[C@H]1[C@@H](Sc2ccccc2)O[C@@H]2OC3(C)CC[C@H]4[C@H](C)CC[C@@H]1[C@@]24O3 (single isomer, unassigned)	> 50
C[C@@H]1CC[C@H]2[C@@H](C)C(=O)O[C@@H]3O[C@@]4(C)CC[C@@H]1[C@]32OO4 [ARTEMISININ]	> 50
C[C@@H]1CC[C@H]2[C@@H](C)C(=O)O[C@@H]3O[C@@]4(C)CC[C@@H]1[C@]32O4 [DEOXYARTEMISININ]	> 50
C[C@H]1[C@@H](O)O[C@@H]2O[C@@]3(C)CC[C@H]4[C@H](C)CC[C@@H]1[C@@]24OO3 [ARTENIMOL]	8.91
CCO[C@H]1O[C@@H]2O[C@@]3(C)CC[C@H]4[C@H](C)CC[C@@H]([C@H]1C)[C@@]24OO3 [ARTEMOTIL]	> 50
CC(=O)S[C@H]1O[C@@H]2O[C@]3(C)CC[C@H]4[C@H](C)CC[C@@H]([C@H]1C)[C@@]24OO3	4.56
C[C@H]1[C@H](S)O[C@@H]2OC3(C)CC[C@H]4[C@H](C)CC[C@@H]1[C@@]24OO3 (single isomer, unassigned)	1.29
C[C@H]1[C@@H]2CC[C@@H](C)[C@@H]3CCC4(C)OO[C@@]23[C@H](O[C@@H]1S(=O)(=O)c1ccccc1)O4 (single isomer, unassigned)	1.74
C[C@H]1[C@@H](Sc2ccccc2)O[C@@H]2OC3(C)CC[C@H]4[C@H](C)CC[C@@H]1[C@@]24OO3 (single isomer, unassigned)	5.24
C[C@H]1[C@H](Sc2ccccc2)O[C@@H]2OC3(C)CC[C@H]4[C@H](C)CC[C@@H]1[C@@]24OO3 (single isomer, unassigned)	0.93
C[C@@H]1[C@@H]2CC[C@@H](C)[C@@H]3CCC4(C)OO[C@@]23[C@H](O[C@@H]1S(=O)(=O)c1ccccc1)O4 (single isomer, unassigned)	18.2
C[C@H]1[C@H](Oc2ccccc2)O[C@@H]2OC3(C)CC[C@H]4[C@H](C)CC[C@@H]1[C@@]24OO3 (single isomer, unassigned)	31
C[C@H]1[C@@H](Oc2ccccc2)O[C@@H]2OC3(C)CC[C@H]4[C@H](C)CC[C@@H]1[C@@]24OO3 (single isomer, unassigned)	33.8
C[C@H]1[C@H](S(=O)(=O)c2ccccc2)O[C@@H]2OC3(C)CC[C@H]4[C@H](C)CC[C@@H]1[C@@]24OO3 (single isomer, unassigned)	12.8

Reference: ChEMBL document CHEMBL1136311, “Growth inhibition activity of thioacetal artemisinin derivatives against human umbilical vein endothelial cells” (Bioorg Med Chem Lett, 2003)
